{
  "source": "paper PMC10278071",
  "about": "(ACS Chemical Biology, 2023)",
  "key": {"[1]": {"tested_on": "C4–2 cells", "assay": "C4–2 cell growth with harmine and bicalutamide", "assay_type": "cell-based, human", "settings": "bicalutamide 10 μM, harmine 7 μM, alone or combined, after 6–8 days"}, "[2]": {"molecular_target": "T1, DNMT3B-3L complex (Homo sapiens, UniProt Q9UBC3)", "assay": "Inhibition kinetics assay", "assay_type": "biochemical", "settings": "for mode of inhibition versus SAM (Lineweaver–Burk): constant Vmax, increased Km upon inhibitor binding"}, "[3]": {"molecular_target": "T1, DNMT3B-3L complex", "assay": "Intrinsic tryptophan fluorescence spectroscopy titration", "assay_type": "binding", "in_short": "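His-tagged DNMT3B (571–853) and DNMT3L (179–379), co-lysed from E. coli Rosetta2(DE3)pLysS and tag-cleaved, 1 μM complex. Titrated with test compound 0–80 μM at 25 °C. Excitation 280 nm, emission 300–450 nm, slit 5 nm. Buffer titrations subtracted as background. Intensity change fitted by nonlinear one-site specific binding. Three independent experiments.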"}, "[4]": {"molecular_target": "DNMT3B-3L (Homo sapiens, UniProt Q9UBC3)", "assay": "Isothermal titration calorimetry", "assay_type": "binding", "in_short": "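Purified DNMT3B-3L complex at 0.02 mM in 20 mM Tris-HCl pH 8.0, 100 mM NaCl, 0.2 mM TCEP. Titrated with 7 μL injections of 0.52 mM test compound. Ligand-into-buffer heat subtracted. Independent binding model fitted to give n, Kd, ΔH and ΔS. Triplicate.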"}, "[5]": {"tested_on": "C4–2 cells", "assay": "Western blot of caspase-3 and Bcl-2 after harmine treatment", "assay_type": "cell-based, human", "settings": "50 and 100 μM harmine, 24 h, serum-free"}, "[6]": {"tested_on": "C4–2 cells", "assay": "Annexin V and PI staining flow cytometry apoptosis assay", "assay_type": "cell-based, human", "settings": "24 h", "in_short": "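C4–2 cells starved 24 h, then exposed 24 h in serum-free medium to test compound at 0, 50 or 100 μM. Cells washed twice in ice-cold PBS and resuspended at 2 × 10^6 cells/mL in binding buffer (10 mM HEPES pH 7.4, 150 mM NaCl, 2.5 mM CaCl2). Stained with APC-annexin V plus PI, then analysed by flow cytometry with compensation for spectral overlap.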"}, "[7]": {"tested_on": "DU145 cells", "assay": "Quantitative real-time PCR of hypermethylated genes", "assay_type": "cell-based, human", "settings": "DU145, 10 μM, 16 h, normalized to 18S rRNA", "in_short": "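DU145 cells (RPMI 1640, 10% FBS) treated with test compound at 0 or 10 μM for 16 h. Total RNA extracted with TRIzol and DNase-treated; 5 μg reverse-transcribed. SYBR Green qPCR with two-step cycling. Expression normalized to 18S rRNA, reported as fold change versus untreated cells. Student's t-test between groups.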"}, "[8]": {"tested_on": "murine DNMT3a", "settings": "read-out: IC50 murine DNMT3a; library screening; cited from earlier work"}, "[9]": {"tested_on": "DYRK1A", "settings": "read-out: IC50 DYRK1A; cited from earlier work"}, "[10]": {"molecular_target": "acetylcholine esterase (AChE)", "settings": "read-out: IC50 AChE; cited from earlier work"}, "[11]": {"tested_on": "Cdk1/cyclin B", "settings": "read-out: IC50 Cdk1/cyclin B; cited from earlier work"}, "[12]": {"tested_on": "Cdk2/cyclin A", "settings": "read-out: IC50 Cdk2/cyclin A; cited from earlier work"}, "[13]": {"tested_on": "Cdk5/p25", "settings": "read-out: IC50 Cdk5/p25; cited from earlier work"}, "[14]": {"tested_on": "DNMT3B", "settings": "read-out: IC50 DNMT3B; cited from earlier work"}, "[15]": {"tested_on": "DNMT3A", "settings": "read-out: IC50 DNMT3A; cited from earlier work"}, "[16]": {"tested_on": "DNMT1", "settings": "cited from earlier work"}, "[17]": {"tested_on": "human DNMT1", "settings": "read-out: IC50 human DNMT1; cited from earlier work"}, "[18]": {"tested_on": "DNMT3A", "settings": "read-out: IC50 DNMT3A; cited from earlier work", "remark": "listed apart in the source"}},
  "note": "Like-named read-outs stand apart in the source and are kept apart here.",
  "data": [
    {"smiles": "CC(O)(CS(=O)(=O)c1ccc(F)cc1)C(=O)Nc1ccc(C#N)c(C(F)(F)F)c1", "note": "(stereo not drawn) [bicalutamide]", "values": [
      {"measurement": "reduction of number of viable cells / cell proliferation", "setting": "[1]", "result": 17, "unit": "%"}
    ]},
    {"smiles": "COc1ccc2c(c1)[nH]c1c(C)nccc12", "note": "[harmine]", "values": [
      {"measurement": "mode of inhibition versus SAM (Lineweaver–Burk)", "setting": "[2]", "result": "competitive inhibitors"},
      {"measurement": "Kd", "setting": "[3]", "result": "3.48 ± 1.95", "unit": "µM"},
      {"measurement": "Kd", "setting": "[4]", "result": "3.35 ± 0.3", "unit": "µM"},
      {"measurement": "ΔG, ITC", "setting": "[4]; 25 °C, mean ± SD, n=3", "result": "[…]"},
      {"measurement": "Bcl-2 protein levels", "setting": "[5]", "result": "decreased Bcl-2 protein levels"},
      {"measurement": "levels of cleaved caspase-3", "setting": "[5]", "result": "increased the levels of cleaved caspase-3"},
      {"measurement": "cell apoptosis (Annexin V and PI staining)", "setting": "[6]; 0, 50, 100 μM harmine", "result": "induced cell apoptosis"},
      {"measurement": "concentration inducing C4–2 cell death", "setting": "[6]; from western blot and flow cytometry", "result": "[…]"},
      {"measurement": "mRNA levels of DNMT3A and DNMT3B genes", "setting": "[7]", "result": "did not result in significant changes"},
      {"measurement": "reduction of number of viable cells / cell proliferation", "setting": "[1]", "result": 40, "unit": "%"},
      {"measurement": "IC50", "setting": "[8]", "result": 2.3, "unit": "µM"},
      {"measurement": "IC50", "setting": "[9]", "result": "[…]"},
      {"measurement": "IC50", "setting": "[10]", "result": 9.05, "unit": "µM"},
      {"measurement": "IC50", "setting": "[11]", "result": 17, "unit": "µM"},
      {"measurement": "IC50", "setting": "[12]", "result": 33, "unit": "µM"},
      {"measurement": "IC50", "setting": "[13]", "result": 20, "unit": "µM"}
    ]},
    {"smiles": "Oc1ccc(/C=C/c2cc(O)cc(O)c2)cc1", "note": "[resveratrol]", "values": [
      {"measurement": "Ki", "setting": "[2]", "result": "23.6 ± 4.17", "unit": "µM"},
      {"measurement": "mode of inhibition versus SAM (Lineweaver–Burk)", "setting": "[2]", "result": "competitive inhibitors"},
      {"measurement": "IC50", "setting": "[14]", "result": 65, "unit": "µM"},
      {"measurement": "IC50", "setting": "[15]", "result": 105, "unit": "µM"},
      {"measurement": "inhibitory activity on DNMT1", "setting": "[16]", "result": "no inhibitory activity"}
    ]},
    {"smiles": "Nc1ncnc2c1ncn2[C@@H]1O[C@H](C[C@@H](N)CC[C@H](N)C(=O)O)[C@@H](O)[C@H]1O", "note": "[sinefungin]", "values": [
      {"measurement": "IC50", "setting": "[17]", "result": "[…]"},
      {"measurement": "IC50", "setting": "[18]", "result": 1.8, "unit": "µM"}
    ]}
  ]
}
